ChEMBL document CHEMBL1156597, “Structure-activity relationship of kahalalide F synthetic analogues” (J Med Chem, 2008)

Assays:
DU-145 = assay: Cytotoxicity against human DU145 cells after 48 hrs by SRB assay; type: functional, cell-based; settings: Homo sapiens, DU-145, 48 h
Outline: (§1)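 Cells grown in RPMI 1640 with 10% FBS and penicillin/streptomycin at 37 °C and 5% CO₂, trypsinized, then seeded at 5 × 10³/well. After 18 h drug-free attachment, samples in DMSO/EtOH/PBS (0.5:0.5:99) were added for 48 h continuous exposure. Cells were fixed with cold TCA (1 h, 4 °C) and stained with SRB (10 min). Tris-solubilized stain read at 490 nm. Triplicate wells, mean ± SD; GI₅₀ derived.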

A549 = assay: Cytotoxicity against human A549 cells after 48 hrs by SRB assay; type: functional, cell-based; settings: Homo sapiens, A549, 48 h; outline: as §1
HT-29 = assay: Cytotoxicity against human HT29 cells after 48 hrs by SRB assay; type: functional, cell-based; settings: Homo sapiens, HT-29, 48 h; outline: as §1
SK-MEL-28 = assay: Cytotoxicity against human SK-MEL-28 cells

SMILES | IC50 (DU-145) | IC50 (A549) | IC50 (HT-29) | IC50 (SK-MEL-28)
C/C=C1\NC(=O)[C@H](Cc2ccccc2)NC(=O)[C@@H](C(C)C)NC(=O)[C@@H]([C@H](C)CC)NC(=O)[C@H](NC(=O)[C@H](NC(=O)[C@H](CCCN)NC(=O)[C@H]2CCCN2C(=O)[C@@H](NC(=O)[C@H](NC(=O)[C@@H](NC(=O)[C@H](NC(=O)CCCC(C)C)C(C)C)[C@@H](C)O)C(C)C)C(C)C)[C@H](C)CC)[C@H](C)OC(=O)[C@H](C(C)C)NC1=O | 3.39 µM | 3.39 µM | 3.39 µM | 3.39 µM
C/C=C1\NC(=O)[C@H](Cc2ccccc2)NC(=O)[C@@H](C(C)C)NC(=O)[C@@H]([C@H](C)CC)NC(=O)[C@H](NC(=O)[C@H](NC(=O)[C@H](CCCN)NC(=O)[C@H]2CCCN2C(=O)[C@H](NC(=O)[C@@H](NC(=O)[C@@H](NC(=O)[C@H](NC(=O)CCCN(C)C)C(C)C)[C@@H](C)O)C(C)C)C(C)C)[C@H](C)CC)[C@H](C)OC(=O)[C@H](C(C)C)NC1=O | 6.77 µM | 6.77 µM | 6.77 µM | 6.77 µM
C/C=C1\NC(=O)[C@H](Cc2ccccc2)NC(=O)[C@@H](C(C)C)NC(=O)[C@@H]([C@H](C)CC)NC(=O)[C@H](NC(=O)[C@H](NC(=O)[C@@H](NC(=O)[C@H](NC(=O)CCCC(C)C)C(C)C)[C@@H](C)O)[C@H](C)CC)[C@H](C)OC(=O)[C@H](C(C)C)NC1=O | 9.36 µM | 9.36 µM | 9.36 µM | 9.36 µM
C/C=C1\NC(=O)[C@H](Cc2ccccc2)NC(=O)[C@@H](C(C)C)NC(=O)[C@@H]([C@H](C)CC)NC(=O)[C@H](NC(=O)[C@H](NC(=O)[C@@H](NC(=O)[C@@H](NC(=O)[C@H](NC(=O)CCCC(C)C)C(C)C)[C@@H](C)O)C(C)C)[C@H](C)CC)[C@H](C)OC(=O)[C@H](C(C)C)NC1=O | 4.3 µM | 4.3 µM | 4.3 µM | 4.3 µM
